Reference: ChEMBL document CHEMBL4028911, “Discovery of a Small-Molecule Bromodomain-Containing Protein 4 (BRD4) Inhibitor That Induces AMP-Activated Protein Kinase-Modulated Autophagy-Associated Cell Death in Breast Cancer” (J Med Chem, 2017)
The source made the active and inactive calls. The rule behind the calls is not given here.

Columns and labels:
[1] = molecular target: T1, Bromodomain-containing protein 4 (Homo sapiens, UniProt O60885); experiment: Inhibition of BRD4 in human MDA-MB-231 cells assessed as induction of AMPKalpha phosphorylation at thr172 at 3 uM in presence of ATG5 siRNA by Western blot analysis; type: cell-based
Summary of the method: (§1)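 Cells given 50 nM ATG5 or negative-control siRNA (Lipofectamine RNAiMAX) and used 48 h later, then exposed to 1.5 μM (MCF-7) or 3 μM (MDA-MB-231). p-AMPKα analysed by western blot with β-actin loading control.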

[2] = tested on: MCF-7; experiment: Downregulation of HMGB1 expression in human MCF-7 cells at 1.5 uM measured up to 24 hrs by Western blot analysis
[3] = organism: Homo sapiens; experiment: Increase in p53 interaction with AMPK in human MCF7 cells at 1.5 uM by co-immunoprecipitation assay; type: cell-based
Summary of the method: (§2)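 Cells left untreated or treated, then lysed in RIPA (40 mM Tris-HCl pH 7.5, 150 mM NaCl, 0.5% NP-40, protease inhibitors, 5% glycerol, 10 mM NaF). Lysates incubated overnight at 4°C with BRD4 or p53 antibodies plus protein A/G beads, washed 3 times, resolved on 10% SDS-PAGE. Blots probed for p53 and AMPKα; inputs checked for BRD4, p53 and AMPKα.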

[4] = tested on: MDA-MB-231; experiment: Antiproliferative activity against human MDA-MB-231 cells after 24 hrs by MTT assay; type: functional, cell-based; conditions: MDA-MB-231, 24 h
[5] = molecular target: T1, Bromodomain-containing protein 4; experiment: Inhibition of BRD4 in human MDA-MB-231 cells assessed as downregulation of AKT phosphorylation at thr308 at 3 uM measured up to 36 hrs by Western blot analysis; type: cell-based
Summary of the method: (§3)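 MCF-7 (1.5 μM) or MDA-MB-231 (3 μM) cells treated for indicated times. Adherent and floating cells lysed in RIPA with 1 mM PMSF. Equal protein run on 10-15% SDS-PAGE, blotted to PVDF, blocked in milk or BSA, HRP/ECL detection. β-actin loading control.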

[6] = tested on: Mus musculus; experiment: Toxicity in BALB/c mouse xenografted with human MCF7 cells assessed as effect on body weight at 25 to 100 mg/kg, ig administered once a day for 24 days measured every 3 days; type: organism-based; conditions: in vivo, po
Summary of the method: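 Female BALB/c nude mice (6-8 weeks, 20-22 g) with subcutaneous MCF-7 or MDA-MB-231 xenografts (5×10^6 cells). At 100 mm3, given 25, 50 or 100 mg/kg intragastrically once daily, or vehicle, for 24 or 27 days. Body weight recorded every 3 days. MCF-7 n=7, MDA-MB-231 n=6 per group.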

[7] = tested on: MDA-MB-231; experiment: Antitumor activity against human MDA-MB-231 cells xenografted in nude BALB/c mouse assessed as tumor growth inhibition at 25 to 100 mg/kg, ig administered once a day for 27 days measured every 3 days relative to control; type: functional
Summary of the method: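 Female BALB/c nude mice, 6-8 weeks, 20-22 g, injected subcutaneously with 5×10^6 MCF-7 or MDA-MB-231 cells. At 100 mm³ tumor volume (V = L×W²/2), split into four groups: 25, 50 or 100 mg/kg intragastric once daily for 24 or 27 days, or vehicle. Tumor volume and body weight measured every 3 days; tumors excised and weighed at end. MCF-7 n=7, MDA-MB-231 n=6 per group.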

[8] = molecular target: T1, Bromodomain-containing protein 4; experiment: Inhibition of BRD4 in human MCF7 cells assessed as reduction in ULK1 protein expression at 1.5 uM up to 36 hrs by Western blot analysis; type: cell-based; summary of the method: as §3
[9] = molecular target: T1, Bromodomain-containing protein 4; experiment: Inhibition of BRD4 in human MCF7 cells assessed as induction of AMPKalpha phosphorylation at thr172 at 1.5 uM measured up to 36 hrs by Western blot analysis; type: cell-based; summary of the method: as §3
[10] = tested on: MDA-MB-231; experiment: Induction of autophagy in human MDA-MB-231 cells assessed as assessed as cytoplasmic vacuolization; type: functional, cell-based
[11] = tested on: MCF7; experiment: Induction of autophagy in human MCF7 cells assessed as downregulation of p62/SQSTM1 expression at 1.5 uM measured up to 36 hrs by Western blot analysis; type: functional, cell-based
Summary of the method: (§4)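 MCF-7 (1.5 µM) or MDA-MB-231 (3 µM) cells treated for indicated times. Adherent and floating cells lysed in RIPA with 1 mM PMSF, 4°C for 1 h. Equal protein run on 10-15% SDS-PAGE, transferred to PVDF, blocked with milk or BSA, probed with primary then HRP secondary antibodies, ECL detection; β-actin as loading control.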

[12] = molecular target: T1, Bromodomain-containing protein 4; experiment: Inhibition of recombinant human BRD4 bromodomain-2 (342 to 460 residues) expressed in Escherichia coli expression system after 120 mins by TR-FRET assay
[13] = molecular target: T1, Bromodomain-containing protein 4; experiment: Inhibition of BRD4 in human MCF7 cells assessed as induction of AMPKalpha phosphorylation at thr172 at 1.5 uM in presence of ATG5 siRNA by Western blot analysis; type: cell-based; summary of the method: as §1
[14] = molecular target: T1, Bromodomain-containing protein 4; experiment: Inhibition of BRD4 in human MDA-MB-231 cells assessed as increase in ULK1 phosphorylation at ser317 at 3 uM up to 36 hrs by Western blot analysis; type: cell-based; summary of the method: as §3
[15] = tested on: MDA-MB-231; experiment: Induction of autophagy in human MDA-MB-231 cells assessed as cytoplasmic vacuolization at 3 uM by electron microscopy; type: functional, cell-based
Summary of the method: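 MCF-7 (1.5 µM) or MDA-MB-231 (3 µM) cells treated for indicated times. Cytoplasmic vacuoles examined by transmission electron microscopy.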

[16] = tested on: MDA-MB-468; experiment: Induction of autophagy in human MDA-MB-468 cells assessed as increase in LC3-2 expression expression measured up to 48 hrs by Western blot analysis; type: functional, cell-based
[17] = molecular target: T1, Bromodomain-containing protein 4; experiment: Inhibition of BRD4 in human MDA-MB-231 cells assessed as downregulation of mTOR phosphorylation at ser244 at 3 uM measured up to 36 hrs by Western blot analysis; type: cell-based; summary of the method: as §3
[18] = molecular target: T1, Bromodomain-containing protein 4; experiment: Inhibition of BRD4 in human MCF7 cells assessed as reduction in FIP200 protein expression at 1.5 uM up to 36 hrs by Western blot analysis; type: cell-based; summary of the method: as §3
[19] = tested on: MCF7; experiment: Induction of autophagy in human MCF7 cells assessed as upregulation of beclin1 expression at 1.5 uM measured up to 36 hrs by Western blot analysis; type: functional, cell-based; summary of the method: as §4
[20] = tested on: Mus musculus; experiment: In vivo inhibition of BRD4 expression in BALB/c mouse xenografted with human MCF7 cells at 100 mg/kg, ig administered once a day for 24 days by Western blot analysis; type: functional, organism-based
Summary of the method: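 Tumor tissues excised from MCF-7 or MDA-MB-231 xenograft mice were lysed and analysed by western blot for BRD4, c-Myc, LC3 and cleaved caspase-3.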

[21] = organism: Homo sapiens; experiment: Effect on p53 interaction with AMPK in human MDA-MB-231 cells at 3 uM by co-immunoprecipitation assay; type: cell-based; summary of the method: as §2
[22] = molecular target: T1, Bromodomain-containing protein 4; experiment: Inhibition of BRD4 in human MDA-MB-231 cells assessed as reduction in FIP200 protein expression at 3 uM up to 36 hrs by Western blot analysis; type: cell-based; summary of the method: as §3
[23] = tested on: MCF7; experiment: Antiproliferative activity against human MCF7 cells after 24 hrs by MTT assay; type: functional, cell-based; conditions: MCF7, 24 h

inhibition [1]: Active
IC50 [4]: 3270 nM
inhibition [5]: Active
inhibition [8]: Active
inhibition [9]: Active
IC50 [12]: 930 nM
inhibition [13]: Active
inhibition [14]: Active
inhibition [17]: Active
inhibition [18]: Active
inhibition [22]: Active
IC50 [23]: 1620 nM
SMILES: Cc1cc(-c2nc3sc4c(c3c(=O)[nH]2)CCN(C)C4)cc(C)c1O
Activity [2]: Active
Activity [3]: Active
Activity [6]: Non-Toxic
TGI [7]: 76%
Activity [10]: Active
Activity [11]: Active
Activity [15]: Active
Activity [16]: Active
Activity [19]: Active
Activity [20]: Active
Activity [21]: inactive
